High-throughput results as filed in PubChem.
The list is not random: actives were taken first. Their share in the collection is about 3%.
V-ATPase pH: yeast V-ATPase proton transport regulation by pHLuorin; S. cerevisiae, pHLuorin cytosolic pH fluorescence; response, % at 10 µM; 0.37% of 350,000 active; AID 504577; in the data active = response mostly above about 7.3%, no sharp cut-off; inactive = mostly below about 5.4%; note: actives read high
Yeast superoxide: lowers age-related superoxide in aged yeast cells. AID 2690. superoxide response (% of plate mean), % at 10 µM. S. cerevisiae aged cells, superoxide DHE fluorescence; active compounds read low. 0.18% of 330,000 active;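 active = superoxide response under a set limit, about three screen SD below normal, cut at about 65% in these data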;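 note: yeast aged for seven days with compound at 30 °C before DHE staining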
T cruzi repl: T. cruzi replication inhibition | T. cruzi beta-gal in NIH3T3, luminescence, 90 h | AID 1885 | 1.4% of 300,000 active | inhibition, % (no concentration beside the values);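 active = mean inhibition across valid replicates above about 55%, limit read from the data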;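 note: signal also drops with host cell toxicity which is not excluded here; higher percent means less beta-gal luminescence so fewer parasites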
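Test system: β-gal T. cruzi (Tulahuen C4) inside NIH/3T3 cells / Quantity: 5,000 cells/well / Measured by: luminescence from GalScreen with 0.05% NP40, read after 60 min / Medium: DMEM plus 2% FBS / Measure: parasite load inhibition, % / Reagent: Tulahuen C4 trypomastigotes, 5000/well / Schedule: co-culture of at least 90 h after 3 h attachment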
HIF activator: HIF pathway transcriptional activation. U2OS HRE-luciferase reporter, luminescence; normalized: DMSO 0%, desferrioxamine 100%. activation, % at 7.5 µM (by protocol). 0.32% of 300,000 active;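 active = mean activation of at least 10% of the iron chelator positive control signal, with at least half of replicates also reaching 10%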
NRP1-CendR mod: modulators of CendR peptide binding to human neuropilin-1 | AID 602438 | inhibition, % at 25 µM | O14786 | 0.85% of 360,000 active | FAM-RPARPAR peptide binding to NRP-1, fluorescence polarization;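 active = inhibition or corrected inhibition above about 18%, plus a signal ratio from 0.5 to 1.5, limit read from the data, passing the limit was not always enough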
Target sequence (O14786 whole entry, looked up): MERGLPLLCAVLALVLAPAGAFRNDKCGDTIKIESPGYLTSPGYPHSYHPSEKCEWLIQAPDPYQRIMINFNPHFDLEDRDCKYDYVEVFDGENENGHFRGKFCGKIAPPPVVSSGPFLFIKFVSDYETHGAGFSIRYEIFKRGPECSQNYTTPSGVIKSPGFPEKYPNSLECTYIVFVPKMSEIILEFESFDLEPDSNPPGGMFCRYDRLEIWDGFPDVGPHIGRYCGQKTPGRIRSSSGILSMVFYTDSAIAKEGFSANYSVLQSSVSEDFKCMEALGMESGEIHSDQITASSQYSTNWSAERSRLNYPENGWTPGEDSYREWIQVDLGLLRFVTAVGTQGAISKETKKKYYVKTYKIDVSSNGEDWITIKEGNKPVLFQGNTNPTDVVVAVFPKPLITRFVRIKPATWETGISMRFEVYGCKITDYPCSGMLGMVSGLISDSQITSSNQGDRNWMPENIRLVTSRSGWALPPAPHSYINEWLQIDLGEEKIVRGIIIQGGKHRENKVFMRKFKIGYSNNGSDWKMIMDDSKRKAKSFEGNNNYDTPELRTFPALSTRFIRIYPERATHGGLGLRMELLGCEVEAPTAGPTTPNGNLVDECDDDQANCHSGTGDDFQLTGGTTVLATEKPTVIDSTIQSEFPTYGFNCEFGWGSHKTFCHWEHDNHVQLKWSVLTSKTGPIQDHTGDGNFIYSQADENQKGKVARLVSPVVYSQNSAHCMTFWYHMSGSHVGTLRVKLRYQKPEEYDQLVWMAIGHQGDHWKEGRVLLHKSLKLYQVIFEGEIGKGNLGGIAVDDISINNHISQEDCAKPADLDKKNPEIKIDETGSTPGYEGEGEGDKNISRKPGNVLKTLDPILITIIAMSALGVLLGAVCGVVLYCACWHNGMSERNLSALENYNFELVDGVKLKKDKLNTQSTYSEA
AI-2 QS modul: modulators of Vibrio harveyi AI-2 quorum sensing system; activity change, % at 7.5 µM; AID 2094; 0.4% of 300,000 active; Vibrio harveyi JMH597 AI-2 luminescence/OD600 ratio, 9 h; active compounds read low; strain lacks LuxN and CqsS sensors; 0 = neutral-control median; in the data active = activity change below about -75%, passing the limit was not always enough;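 note: luminescence divided by OD600 gain over 9 h not by final OD600 alone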
VATPase regulator: yeast V-ATPase proton transport regulation | 2% of 980 active | shares compounds with V-ATPase pH | S. cerevisiae pHLuorin cytosolic pH | response, % at 10 µM; in the data active = response above about 24%
Large screens that a line does not name were inactive (follow-up assays come after a bar, where shown).

CC(C)Cn1c(N)c(C(=O)CSc2nc3ccccc3n2C)c(=O)n(C)c1=O	none
C=CCn1cc(C(C)=O)c(=O)[nH]c1=O	V-ATPase pH 6.4 | VATPase regulator inactive
O=C1C=C(NCc2ccc(Cl)cc2Cl)C2(CCCCC2)O1	V-ATPase pH 10 | VATPase regulator inactive
CCOc1ccc(NC(=S)NCc2nc3ccccc3[nH]2)cc1	V-ATPase pH 10.5 | VATPase regulator inactive
C=CCn1c(C)cc(C(=O)CSc2nnc(C3CC3)n2C2CC2)c1C	none (no result: T cruzi repl, HIF activator, AI-2 QS modul)
CC(C)(C)c1csc(Sc2ccc([N+](=O)[O-])cn2)n1	none
Cc1cccc(/C(N)=N/OC(=O)Cc2cccs2)c1	V-ATPase pH 8.5 | VATPase regulator inactive
O=C(c1ccc([N+](=O)[O-])o1)N1CCN(c2nc3ccc(F)cc3s2)CC1	V-ATPase pH 67 | VATPase regulator 41
Cc1ccc(-c2cc(C(=O)N/N=C/c3ccoc3)c3ccccc3n2)cc1	none (no result: T cruzi repl, HIF activator)
Nc1ccc(C23CC4CC(CC(CO)(C4)C2)C3)cc1	none
O=C(NCC(c1ccco1)N1CCCC1)c1sc2cc(F)ccc2c1Cl (centres undefined)	V-ATPase pH 8.6 (no result: T cruzi repl, HIF activator, AI-2 QS modul) | VATPase regulator inactive
CCCCC(=O)NC(c1ccc(OC)cc1)c1ccc2cccnc2c1O (centres undefined)	none (no result: Yeast superoxide, T cruzi repl, HIF activator, AI-2 QS modul)
CC1CN(C(=O)c2ccc(C(=O)c3ccccc3)cc2)CC(C)O1 (centres undefined)	V-ATPase pH 11 | VATPase regulator inactive
CCn1cc(C(=O)NCc2ccco2)c(=O)c2cc(S(=O)(=O)N3CCCCCC3)ccc21	none
CC1=C(C(=O)Nc2cc(C(=O)NCc3ccccc3)ccc2C)SCCO1	V-ATPase pH 55.3 (no result: Yeast superoxide, T cruzi repl, HIF activator, AI-2 QS modul) | VATPase regulator inactive
Cc1c(C(=O)NN)nn(-c2ccc(Cl)cc2)c(=O)c1C#N	none (no result: T cruzi repl, HIF activator) | VATPase regulator inactive
CCCCOc1ccc(C(=O)N/C(=C\c2ccc([N+](=O)[O-])cc2)C(=O)OCc2ccco2)cc1	none
COC(=O)c1nnn(-c2ccccc2)c1N	none
CCn1nccc1C(=O)Nc1nccs1	none (no result: T cruzi repl, HIF activator, AI-2 QS modul)
CC(C)(C)OC(=O)NCC(=O)NNC(=O)C(C(=O)OCc1ccccc1)c1ccccc1 (centres undefined)	V-ATPase pH 8.8 (no result: T cruzi repl, HIF activator, AI-2 QS modul) | VATPase regulator inactive
CCOC(=O)C(=O)N=Nc1c(O)[nH]c2ccccc12	none | VATPase regulator inactive
Cc1cc(OCc2cc(C(=O)NCC3(C)COC3)no2)cc(C)c1Cl	none
O=C(c1ccc([N+](=O)[O-])o1)N1CCN(c2nc3c(Cl)cccc3s2)CC1	V-ATPase pH 10.0, T cruzi repl 59 | VATPase regulator 23
Cc1cccc(NC(=O)c2cc3c(=O)n4ccccc4nc3n(CC(C)C)c2=N)c1	none
CC(CNc1ccc(Cl)cc1)(CNc1ccc(Cl)cc1)[N+](=O)[O-]	V-ATPase pH 8.8 (no result: Yeast superoxide, T cruzi repl, HIF activator, AI-2 QS modul) | VATPase regulator inactive
CC12CCC(C3NC(=S)NN=C31)C2(C)C (centres undefined)	none (no result: Yeast superoxide, T cruzi repl, HIF activator, AI-2 QS modul)
O=C(O)c1ccc(NC(=S)NC(=O)c2cccc(COc3ccccc3)c2)cc1	none
CC(=O)NC12CC3CC(C1)CC(C(=O)N(C)CC(=O)Nc1cccc(F)c1)(C3)C2	none (no result: T cruzi repl, HIF activator, AI-2 QS modul)
Cc1cc(N2CCN(c3ccccn3)CC2)n2nc(C)nc2n1	V-ATPase pH 8.4 | VATPase regulator inactive
O=S(=O)(NC1=NCCC1)c1ccc(F)cc1F	V-ATPase pH 9.1 | VATPase regulator inactive
Cc1ccc(S(=O)(=O)N2C[C@H]3[C@H]4C(=O)N(c5ccccc5)C(=O)[C@H]4CC(=O)[C@H]3[C@@H]2c2cccc3ccccc23)cc1	none (no result: V-ATPase pH, Yeast superoxide, T cruzi repl, HIF activator, AI-2 QS modul)
COc1ccc(CN2C(=O)c3ccccc3C2C(=O)NC2CCCC2)c(OC)c1 (centres undefined)	V-ATPase pH 9.8 | VATPase regulator inactive
CCn1cc(C(=O)NCc2ccco2)c(=O)c2ccc(C)nc21	V-ATPase pH 6.7 | VATPase regulator inactive
CC(=O)OC(C(=O)N1CCN(c2ccccc2F)CC1)c1ccccc1 (centres undefined)	V-ATPase pH 12 | VATPase regulator inactive
O=C(NCC1CCCO1)c1cccc2c1C(=O)c1ccc(N3CCC(Cc4ccccc4)CC3)cc1S2(=O)=O (centres undefined)	none (no result: T cruzi repl, HIF activator, AI-2 QS modul)
Cc1ccc(NC(=O)CSc2nnc(Cc3ccccc3)c(=O)[nH]2)c(C)c1	V-ATPase pH 11 | VATPase regulator inactive
Cc1c(C(=O)Nc2ccc(S(=O)(=O)N(C)C3CCN(C)CC3)cc2)oc2ccccc12	none (no result: T cruzi repl, HIF activator, AI-2 QS modul)
COc1ccc(-n2c(=S)[nH]c3cc(C(=O)NCCCN4CCOCC4)ccc3c2=O)cc1	none (no result: AI-2 QS modul)
CC(SCc1ccccc1)C(=O)Nc1ccccc1Br (centres undefined)	V-ATPase pH 11.4 | VATPase regulator inactive
CN(C(=O)COC(=O)c1ccc(Cl)cc1N)C1CCS(=O)(=O)C1 (centres undefined)	V-ATPase pH 11 | VATPase regulator inactive
NS(=O)(=O)c1ccc(N2N=C(c3ccccc3)CC2c2ccccc2Br)cc1 (centres undefined)	none (no result: T cruzi repl, HIF activator, AI-2 QS modul)
O=C(c1ccco1)N1N=C(C2CCCCC2)CC1(O)C(F)(F)F (centres undefined)	none
Cc1cccc(-n2nnnc2SCC(=O)c2cc(C)n(CC3CCCO3)c2C)c1 (centres undefined)	none
O=c1c(Cc2ccc(F)cc2)c(O)ccn1CCCN1CCOCC1	none
Cc1ccc(C(=O)CN2C(=O)C(C)Oc3ccccc32)cc1 (centres undefined)	none
O=C(Nc1ccc(N2CCOCC2)cc1Cl)C1CCN(C(=O)OCc2ccccc2)CC1	V-ATPase pH 10 | VATPase regulator inactive
COc1ccccc1NC(=O)CN1CCN(CC(=O)Nc2cc(C)ccc2OC)CC1	none (no result: Yeast superoxide)
CCn1c(=N)n(CC(O)c2ccccc2)c2ccccc21 (centres undefined)	V-ATPase pH 27.5 | VATPase regulator inactive
CN1C(=O)N(C)C2(c3ccccc3)Nn3c(s/c(=C/c4ccccc4)c3=O)=NC12c1ccccc1 (centres undefined)	V-ATPase pH 23.2 | VATPase regulator inactive
Cc1ccc(S(=O)(=O)N2CCC(C(=O)N/N=C/c3cccn3C)CC2)cc1	V-ATPase pH 11.4 (no result: T cruzi repl, HIF activator, AI-2 QS modul) | VATPase regulator inactive
Cc1ccccc1N1CCN(C2=NC(=O)/C(=C/c3cn[nH]c3-c3ccccc3)S2)CC1	V-ATPase pH 8.3 | VATPase regulator inactive
O=C(Cn1ncn2c(cc3ccccc32)c1=O)NCc1ccco1	none (no result: HIF activator)
COc1nn(-c2nc(-c3ccccc3)cc(C(F)(F)F)n2)cc1[N+](=O)[O-]	V-ATPase pH 17.3 | VATPase regulator inactive
N#CC(=C1CCCC1)c1nc(-c2ccccc2)cs1	V-ATPase pH 9.7 | VATPase regulator inactive
NC(Cc1c[nH]c2ccccc12)C(=O)NCc1ccccc1 (centres undefined)	none
COc1cccc(/C=c2\s/c(=C/C(=O)c3ccc(C)cc3)[nH]c2=O)c1OC	V-ATPase pH 8.0 | VATPase regulator inactive
